Tests used:
[1] = Selectivity index, ratio of CC50 for human MT4 cells to EC50 for reverse transcriptase Y181C mutant in human MT4 cells infected HIV1 3B; conditions: MT4 cells
[2] = Cytotoxicity against human MT4 cells assessed as cell viability after 5 days by MTT assay; type: cell-based
[3] = test system: Human immunodeficiency virus 2; assay: Antiviral activity against HIV2 ROD harboring reverse transcriptase infected in human MT4 cells assessed as protection against virus induced cytotoxicity after 5 days by MTT assay; type: functional, cell-based; conditions: Human immunodeficiency virus 2, ISOLATE ROD, MT4, 120 h
[4] = Selectivity index, ratio of CC50 for human MT4 cells to EC50 for reverse transcriptase F227L/V106A double mutant in human MT4 cells infected HIV1 3B; conditions: MT4 cells
[5] = Fold resistance, ratio of EC50 for reverse transcriptase K103N/Y181C double mutant in human MT4 cells infected HIV1 RES056 to EC50 for wild type HIV1 3B harboring reverse transcriptase infected in human MT4 cells; type: functional
How it was run: (§1)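 MT-4 cells at 6 × 10^5 cells/mL were infected with WT HIV-1 IIIB or RT-mutant strains at 100−300 CCID50, with 5-fold serial compound dilutions in triplicate wells. After 5 days, viability was read by MTT reduction at 540 and 690 nm, using the median OD of three wells. […] Fold resistance is mutant EC50 divided by WT EC50.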

[6] = test system: Human immunodeficiency virus 1; assay: Antiviral activity against wild type HIV1 3B harboring reverse transcriptase infected in human MT4 cells assessed as protection against virus induced cytotoxicity after 5 days by MTT assay; type: functional, cell-based; conditions: Human immunodeficiency virus 1, 3B, MT4, 120 h
[7] = Selectivity index, ratio of CC50 for human MT4 cells to EC50 for wild type HIV1 3B harboring reverse transcriptase infected in human MT4 cells; conditions: MT4 cells
[8] = Selectivity index, ratio of CC50 for human MT4 cells to EC50 for reverse transcriptase L100I mutant in human MT4 cells infected HIV1 3B; conditions: MT4 cells
[9] = Selectivity index, ratio of CC50 for human MT4 cells to EC50 for reverse transcriptase K103N mutant in human MT4 cells infected HIV1 3B; conditions: MT4 cells
[10] = Selectivity index, ratio of CC50 for human MT4 cells to EC50 for HIV1 RES056 reverse transcriptase K103N/Y181C double mutant infected in human MT4 cells; conditions: MT4 cells
[11] = Selectivity index, ratio of CC50 for human MT4 cells to EC50 for reverse transcriptase Y188L mutant in human MT4 cells infected HIV1 3B; conditions: MT4 cells
[12] = Selectivity index, ratio of CC50 for human MT4 cells to EC50 for reverse transcriptase E138K mutant in human MT4 cells infected HIV1 3B; conditions: MT4 cells
[13] = Inhibition of recombinant wild type HIV1 3B reverse transcriptase infected in human MT4 cells assessed as decrease in biotin-dUTP incorporation after 1 hr; type: cell-based; conditions: Human immunodeficiency virus 1, 3B, MT4, 1 h
How it was run: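 Recombinant HIV-1 RT assayed with a kit ELISA. Enzyme, reconstituted template and nucleotides (DIG-dUTP, biotin-dUTP, dTTP) were incubated in incubation buffer with or without inhibitor for 1 h at 37 °C. Product was captured on streptavidin plates for 1 h at 37 °C, then anti-DIG-POD was added for 1 h at 37 °C, followed by ABTS. Read at OD405.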

[14] = Fold resistance, ratio of EC50 for reverse transcriptase E138K mutant in human MT4 cells infected HIV1 3B to EC50 for wild type HIV1 3B harboring reverse transcriptase infected in human MT4 cells; type: functional; how it was run: as §1
[15] = Fold resistance, ratio of EC50 for reverse transcriptase L100I mutant in human MT4 cells infected HIV1 3B to EC50 for wild type HIV1 3B harboring reverse transcriptase infected in human MT4 cells; type: functional; how it was run: as §1

## Cc1cc(/C=C/C#N)cc(C)c1Oc1nc(NC2CCN(Cc3cccnc3)CC2)nc2ccsc12
[1]
  selectivity ratio: 637
[2]
  CC50 at 120 h: 3.86 µM
[3]
  EC50: > 3.86 µM
[4]
  selectivity ratio: 664
[5]
  Ratio EC50: 3.4 - 6
[6]
  EC50: 0.00322 µM
[7]
  selectivity ratio: 1200
[8]
  selectivity ratio: 866
[9]
  selectivity ratio: 872
[10]
  selectivity ratio: 308
[11]
  selectivity ratio: 358
[12]
  selectivity ratio: 587

## Cc1cc(/C=C/C#N)cc(C)c1Oc1nc(NC2CCN(Cc3ccc(S(C)(=O)=O)cc3)CC2)nc2ccsc12
[2]
  CC50 at 120 h: 1.8 µM
[13]
  IC50: 0.89 µM
[6]
  EC50: 0.00232 µM

## Cc1cc(C#N)cc(C)c1Oc1nc(NC2CCN(Cc3ccc(S(N)(=O)=O)cc3)CC2)nc2sccc12
[1]
  selectivity ratio: 3160
[2]
  CC50 at 120 h: 24.1 µM
[3]
  EC50: > 24.1 µM
[4]
  selectivity ratio: 2730
[13]
  IC50: 0.42 µM
[6]
  EC50: 0.00197 µM
[7]
  selectivity ratio: 12300
[8]
  selectivity ratio: 5440
[9]
  selectivity ratio: 7370
[10]
  selectivity ratio: 625
[11]
  selectivity ratio: 3170
[12]
  selectivity ratio: 3180

## Cc1cc(C#N)cc(C)c1Oc1nc(NC2CCC(NCc3ccc([N+](=O)[O-])cc3)CC2)nc2ccsc12 (centres undefined)
[1]
  selectivity ratio: ≤ 2
[2]
  CC50 at 120 h: 54.4 µM
[3]
  EC50: > 54.4 µM
[4]
  selectivity ratio: 84
[6]
  EC50: 0.1 µM
[7]
  selectivity ratio: 544
[8]
  selectivity ratio: 35
[14]
  Ratio EC50: 1.6
[9]
  selectivity ratio: 79
[10]
  selectivity ratio: < 1
[11]
  selectivity ratio: 5
[12]
  selectivity ratio: 344

## Cc1cc(C#N)cc(C)c1Oc1nc(NC2CCN(Cc3ccc(S(N)(=O)=O)cc3)CC2)nc2ccsc12
[1]
  selectivity ratio: > 70000
[4]
  selectivity ratio: > 53500
[5]
  Ratio EC50: 21
[8]
  selectivity ratio: > 67400
[15]
  Ratio EC50: 2.4
[9]
  selectivity ratio: > 78100
[10]
  selectivity ratio: > 7350
[11]
  selectivity ratio: > 75800
[12]
  selectivity ratio: > 78100

## Cc1ccccc1CN1CCC(Nc2nc(Oc3c(C)cc(/C=C/C#N)cc3C)c3sccc3n2)CC1
[1]
  selectivity ratio: 33
[2]
  CC50 at 120 h: 2.83 µM
[3]
  EC50: > 2.83 µM
[4]
  selectivity ratio: 46
[6]
  EC50: 0.0157 µM
[7]
  selectivity ratio: 180
[8]
  selectivity ratio: 60
[9]
  selectivity ratio: 114
[10]
  selectivity ratio: 3
[11]
  selectivity ratio: 16
[12]
  selectivity ratio: 22

## Cc1cc(C#N)cc(C)c1Oc1nc(NC2CCC(NCc3ccc(S(N)(=O)=O)cc3)CC2)nc2ccsc12 (centres undefined)
[2]
  CC50 at 120 h: 3.69 µM
[13]
  IC50: 4.02 µM
[6]
  EC50: 0.0422 µM

## Cc1cc(/C=C/C#N)cc(C)c1Oc1nc(NC2CCN(Cc3ccc(Br)cc3)CC2)nc2ccsc12
[1]
  selectivity ratio: 53
[2]
  CC50 at 120 h: 6.79 µM
[3]
  EC50: > 6.79 µM
[4]
  selectivity ratio: 42
[6]
  EC50: 0.0283 µM
[7]
  selectivity ratio: 240
[8]
  selectivity ratio: 117
[9]
  selectivity ratio: 227
[10]
  selectivity ratio: 44
[11]
  selectivity ratio: 24
[12]
  selectivity ratio: 44

## Cc1cc(/C=C/C#N)cc(C)c1Oc1nc(NC2CCN(Cc3ccccc3Cl)CC2)nc2ccsc12
[1]
  selectivity ratio: 37
[2]
  CC50 at 120 h: 4.93 µM
[3]
  EC50: > 4.93 µM
[4]
  selectivity ratio: 68
[6]
  EC50: 0.0274 µM
[7]
  selectivity ratio: 179
[8]
  selectivity ratio: 162
[9]
  selectivity ratio: 169
[10]
  selectivity ratio: 30
[11]
  selectivity ratio: 24
[12]
  selectivity ratio: 31
